Values belong to the molecule of their own block, whether it stands above or below them.
Key:
HeLa [1] = test: Compound (at a concentration of 100 uM) was evaluated for the effect on DNA synthesis by HeLa cells in culture and the percentage inhibition of [3H]- thymidine incorporation after 3h of addition was reported.; format: functional; conditions: Homo sapiens
In short: (§1)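 Exponentially growing HeLa S3 cells (7×10^5 cells/mL, suspension) exposed to compound at 100 μM in Me2SO, or Me2SO alone, at 37 °C. After 3 h, [methyl-3H]thymidine added to 1 μCi/mL. After 30 min, quenched with cold PBS, pelleted, alkali hydrolysed (1 M NaOH, 65 °C, 1 h), TCA/pyrophosphate precipitated and filtered. Alkali-stable acid-insoluble counts give % inhibition versus solvent control.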

HeLa [2] = test: Compound was evaluated for the effect on DNA synthesis by HeLa cells in culture and the inhibition of [3H]- thymidine incorporation after 3h of addition; format: functional, cell-based; conditions: Homo sapiens
In short: (§2)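 IC50 for [methyl-3H]thymidine incorporation into DNA of exponentially growing HeLa S3 suspension cells (7×10^5 cells/mL). Compounds in Me2SO, or Me2SO control, incubated 3 h at 37 °C, then label added at 1 μCi/mL for 30 min. Alkali-stable, acid-precipitable counts measured after NaOH (65 °C, 1 h) and TCA/pyrophosphate filtration.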

HeLa [3] = test: Compound was evaluated for the effect on DNA synthesis by HeLa cells in culture and the percentage inhibition of [3H]- thymidine incorporation after 3h of addition was reported at 100 uM; format: functional; conditions: Homo sapiens; in short: as §1
HeLa [4] = test: Compound (at a concentration of 100 uM) was evaluated for the effect on growth and macromolecule synthesis by HeLa cells and the percentage inhibition of [3H]- leucine incorporation after 3h of addition; format: functional; conditions: Homo sapiens
HeLa [5] = test: Compound was evaluated for the effect on growth and macromolecule synthesis by HeLa cells and the cell growth inhibition; format: functional, cell-based; conditions: Homo sapiens
In short: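 HeLa S3 cells (ca. 2.5×10^4 cells/mL), exponentially growing in Joklik's modified medium with 3.5% calf and 3.5% fetal bovine serum, preincubated 3 h at 37 °C in spinner flasks. Compound in Me2SO or solvent added, and cells counted at t=0 and after 72 h. IC50 derived from % growth inhibition.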

HeLa [6] = test: Percent inhibition against [3H]uridine incorporation into DNA of HeLa cell after 45 mins of treatment; format: functional, Homo sapiens
In short: (§3)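 Exponentially growing HeLa S3 cells (7×10^5 cells/mL) treated with compound in Me2SO (100 μM, or 10 μM where stated), or Me2SO alone, for 3 h at 37 °C. [5,6-3H]uridine then added to 1 μCi/mL for 45 min. DNA: counts remaining acid-precipitable after 1 M NaOH at 60 °C, 1 h. RNA: total TCA-precipitable counts minus the DNA counts.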

HeLa [7] = test: Percent inhibition against [3H]uridine incorporation into RNA of HeLa cell after 45 mins of treatment; format: functional, Homo sapiens; in short: as §3
HeLa [8] = test: Effect on DNA synthesis by HeLa cells was determined by the percentage inhibition of [3H]- thymidine incorporation after 3h; format: functional, cell-based; conditions: Homo sapiens
HeLa [9] = test: Effect on DNA synthesis by HeLa cells was determined by the percentage inhibition of [3H]- thymidine incorporation after 3h at 100 uM; format: functional; conditions: Homo sapiens; in short: as §1
HeLa [10] = test: Effect on DNA synthesis by HeLa cells was determined by the inhibition of [3H]- thymidine incorporation after 3h of addition; format: functional, cell-based; conditions: Homo sapiens; in short: as §2
HeLa [11] = test: Effect on growth and macromolecule synthesis by HeLa cells was determined as the percentage inhibition of [3H]- leucine incorporation after 3h of addition at 100 uM; format: functional; conditions: Homo sapiens
HeLa [12] = test: Percent inhibition against [3H]-Uridine incorporation into DNA of HeLa cell after 45 mins of treatment at 100 uM; format: functional; conditions: Homo sapiens; in short: as §3
HeLa [13] = test: Percent inhibition against [3H]-Uridine incorporation into RNA of HeLa cell after 45 mins of treatment at 100 uM; format: functional; conditions: Homo sapiens; in short: as §3
HeLa [14] = test: Percent inhibition against [3H]uridine incorporation into RNA of HeLa cell after 45 mins of treatment at 10 uM; format: functional; conditions: Homo sapiens; in short: as §3
HeLa [15] = test: Effect on DNA synthesis by HeLa cells was determined by the percentage inhibition of [3H]- thymidine incorporation after 3h at 200 uM; format: functional, Homo sapiens
In short: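 HeLa S3 cells in exponential suspension culture (7×10^5 cells/mL) treated at 200 μM in Me2SO, or Me2SO alone, at 37 °C. After 3 h, [methyl-3H]thymidine added to 1 μCi/mL for 30 min. Cells were then pelleted, NaOH hydrolysed at 65 °C, and TCA precipitated onto filters. Alkali-stable acid-precipitable radioactivity gives % inhibition against solvent control.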

HeLa [16] = test: Compound was evaluated for the effect on [3H]- Uridine incorporation by HeLa cells and percentage inhibition into DNA; format: functional, Homo sapiens
In short: (§4)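 HeLa S3 cells grown in suspension, exponential phase (7 × 10^5 cells/mL), given compound in Me2SO (Me2SO alone for controls) for 3 h at 37 °C, then [5,6-3H]uridine to 1 μCi/mL for 45 min. DNA: alkali-stable, TCA-precipitable counts after 1 M NaOH at 60 °C for 1 h. RNA: total acid-precipitable nucleic acid minus DNA counts. Percent inhibition relative to control.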

HeLa [17] = test: Compound was evaluated for the effect on [3H]- Uridine incorporation by HeLa cells and percentage inhibition into RNA; format: functional, Homo sapiens; in short: as §4

- IC50 (HeLa [2]): 35 µM
Structure (SMILES): CCCCc1ccc(Nc2nc(Cl)c3[nH]cnc3n2)cc1
- inhibition at 100 µM (HeLa [3]): 99%

- IC50 (HeLa [2]): 30 µM
Structure (SMILES): CCCCc1ccc(Nc2nc(OC)c3[nH]cnc3n2)cc1
- inhibition at 100 µM (HeLa [1]): 80%

- IC50 (HeLa [5]): 40 µM
- IC50 (HeLa [2]): 23 µM
Structure (SMILES): CCCCc1ccc(Nc2nc(N)c3[nH]cnc3n2)cc1
- inhibition at 100 µM (HeLa [4]): 47%
- inhibition at 100 µM (HeLa [1]): 92%
- Inhibition (HeLa [6]): 93%
- Inhibition (HeLa [7]): 87%

- IC50 (HeLa [2]): 40 µM
Structure (SMILES): CCCCc1ccc(Nc2nc(S)c3[nH]cnc3n2)cc1
- inhibition at 100 µM (HeLa [1]): 94%

- IC50 (HeLa [8]): 9 µM
Structure (SMILES): CCCCc1ccc(Nc2nc(Cl)c3ncn(COCCO)c3n2)cc1
- inhibition at 100 µM (HeLa [9]): 99%

- IC50 (HeLa [8]): 38 µM
Structure (SMILES): CCCCc1ccc(Nc2nc(O)c3ncn(COCCO)c3n2)cc1
- inhibition at 100 µM (HeLa [9]): 81%

- IC50 (HeLa [5]): 65 µM
- IC50 (HeLa [2]): 69 µM
Structure (SMILES): CCCCc1ccc(Nc2nc(O)c3[nH]cnc3n2)cc1
- inhibition at 100 µM (HeLa [4]): 13%
- inhibition at 100 µM (HeLa [3]): 63%
- Inhibition (HeLa [6]): 76%
- Inhibition (HeLa [7]): 76%

- IC50 (HeLa [8]): 4.8 µM
- IC50 (HeLa [5]): 5 µM
Structure (SMILES): CCCCc1ccc(Nc2ncc3ncn([C@@H]4C[C@@H](O)[C@H](CO)O4)c3n2)cc1
- inhibition at 100 µM (HeLa [9]): 97%
- inhibition at 100 µM (HeLa [11]): 58%

- IC50 (HeLa [8]): 1 µM
- IC50 (HeLa [5]): 1.4 µM
Structure (SMILES): CCCCc1ccc(Nc2nc(N)c3ncn([C@@H]4C[C@@H](O)[C@H](CO)O4)c3n2)cc1
- inhibition at 100 µM (HeLa [9]): 96%
- inhibition at 100 µM (HeLa [11]): 56%
- Inhibition (HeLa [6]): 81%
- inhibition at 10 µM (HeLa [14]): 73%

- IC50 (HeLa [8]): 11 µM
- IC50 (HeLa [5]): 10.3 µM
Structure (SMILES): CCCCc1ccc(Nc2nc(Cl)c3ncn([C@@H]4C[C@@H](O)[C@H](CO)O4)c3n2)cc1
- inhibition at 100 µM (HeLa [9]): 97%
- inhibition at 100 µM (HeLa [11]): 87%

- IC50 (HeLa [8]): 8.5 µM
Structure (SMILES): CCCCc1ccc(Nc2nc(N)c3ncn(COCCO)c3n2)cc1
- inhibition at 100 µM (HeLa [9]): 97%

- IC50 (HeLa [2]): 47 µM
Structure (SMILES): CCCCc1ccc(Nc2nc3ncnc-3c[nH]2)cc1
- inhibition at 100 µM (HeLa [1]): 78%

- IC50 (HeLa [8]): 4.8 µM
Structure (SMILES): CCCCc1ccc(Nc2ncc3ncn(COCCO)c3n2)cc1
- inhibition at 100 µM (HeLa [9]): 97%

Second part, the molecule before the results:

Structure (SMILES): Oc1[nH]c(Nc2ccc3c(c2)CCC3)nc2ncnc1-2
- inhibition at 100 µM (HeLa [1]): 79%
- IC50 (HeLa [2]): 52 µM

Structure (SMILES): CCc1cc(Nc2nc(O)c3[nH]cnc3n2)ccc1C
- inhibition at 100 µM (HeLa [1]): 44%

Structure (SMILES): CCCCc1ccc(Nc2nc(OC)c3ncn(COCCO)c3n2)cc1
- inhibition at 100 µM (HeLa [9]): 80%

Structure (SMILES): CCCCc1ccc(Nc2nc(S)c3ncn(COCCO)c3n2)cc1
- inhibition at 100 µM (HeLa [9]): 87%

Structure (SMILES): CCCCc1ccc(Nc2nc3c(ncn3[C@@H]3C[C@@H](O)[C@H](CO)O3)c(=O)[nH]2)cc1
- IC50 (HeLa [10]): 37 µM
- IC50 (HeLa [5]): 25 µM
- inhibition at 100 µM (HeLa [9]): 86%
- inhibition at 100 µM (HeLa [11]): 7%
- inhibition at 100 µM (HeLa [12]): 91%
- inhibition at 100 µM (HeLa [13]): 91%

Structure (SMILES): CCCCc1ccc(Nc2nc(S)c3ncn([C@@H]4C[C@@H](O)[C@H](CO)O4)c3n2)cc1
- inhibition at 100 µM (HeLa [9]): 63%

Structure (SMILES): CCCCc1ccc(Nc2nc(SC)c3[nH]cnc3n2)cc1
- inhibition at 100 µM (HeLa [1]): 72%
- IC50 (HeLa [2]): 32 µM

Structure (SMILES): CCCCc1ccc(Nc2nc3c(ncn3[C@@H]3C[C@@H](O)[C@H](CO)O3)c(=O)[nH]2)cc1 (stereo in doubt; 11)
- Inhibition (HeLa [15]): 53%

Structure (SMILES): CCCCc1ccc(Nc2nc3c(ncn3[C@@H]3C[C@@H](O)[C@H](CO)O3)c(=O)[nH]2)cc1 (stereo in doubt; 12)
- inhibition at 200 µM (HeLa [15]; Homo sapiens, HeLa, 3 h): 46%

Structure (SMILES): CCCCc1ccc(Nc2nc3c(ncn3[C@H]3O[C@@H](CO)[C@H](O)[C@@H]3O)c(=O)[nH]2)cc1 (stereo in doubt; 13)
- Inhibition (HeLa [15]): 75%

Structure (SMILES): CCCCc1ccc(Nc2nc3c(ncn3[C@H]3O[C@@H](CO)[C@H](O)[C@@H]3O)c(=O)[nH]2)cc1 (stereo in doubt; 14)
- Inhibition (HeLa [15]): 38%

Structure (SMILES): C[C@@]1(CO)[C@H](O)CC[C@@]2(C)[C@H]1CC[C@H]1C[C@@H]3C[C@@]12CC[C@]3(O)CO [APHIDICOLIN]
- Inhibition (HeLa [16]): 84%
- Inhibition (HeLa [17]): 0%
